{
  "source": "ChEMBL document CHEMBL4177770",
  "about": "“Discovery of MK-6169, a Potent Pan-Genotype Hepatitis C Virus NS5A Inhibitor with Optimized Activity against Common Resistance-Associated Substitutions” (J Med Chem, 2018)",
  "key": {"[1]": {"molecular_target": "T1, Nonstructural protein 5A (Hepatitis C virus) (UniProt Q5L478)", "T1 sequence (whole entry)": "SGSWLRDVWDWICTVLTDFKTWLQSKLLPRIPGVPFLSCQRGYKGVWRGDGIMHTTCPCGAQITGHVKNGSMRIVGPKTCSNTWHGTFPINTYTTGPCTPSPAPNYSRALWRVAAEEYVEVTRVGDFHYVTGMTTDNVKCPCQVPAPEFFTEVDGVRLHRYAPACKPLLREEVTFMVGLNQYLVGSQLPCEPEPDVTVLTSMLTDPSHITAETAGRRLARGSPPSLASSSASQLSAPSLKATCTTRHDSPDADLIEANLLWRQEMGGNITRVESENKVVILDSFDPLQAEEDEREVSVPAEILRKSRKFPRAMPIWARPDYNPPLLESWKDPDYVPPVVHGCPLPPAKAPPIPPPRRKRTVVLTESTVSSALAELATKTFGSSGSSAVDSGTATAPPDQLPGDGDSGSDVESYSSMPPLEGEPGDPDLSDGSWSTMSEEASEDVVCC", "test": "Inhibition of NS5A in HCV genotype 3a infected in HuH7 replicon cells assessed as decrease in viral replication after 3 days by RT-PCR method", "format": "cell-based", "conditions": "Hepatitis C virus subtype 3a"}, "[2]": {"test": "Resistance ratio of EC90 for NS5A L31M mutant in HCV genotype 2b infected in HuH7 replicon cells to EC90 for NS5A in HCV genotype 1a infected in HuH7 replicon cells", "format": "cell-based"}, "[3]": {"tested_on": "T2, Nonstructural protein 5A (Hepatitis C virus), Q5L478 [L28M,Y93H]", "T2 sequence (whole entry)": "T1 sequence (whole entry) with L28M, Y93H", "test": "Inhibition of NS5A L28M/Y93H double mutant in HCV genotype 1b infected in HuH7 replicon cells assessed as decrease in viral replication after 3 days by RT-PCR method", "format": "cell-based", "conditions": "Hepatitis C virus subtype 1b"}, "[4]": {"test": "Resistance ratio of EC90 for NS5A L30H mutant in HCV genotype 4a infected in HuH7 replicon cells to EC90 for NS5A in HCV genotype 1a infected in HuH7 replicon cells", "format": "cell-based"}, "[5]": {"test": "Cmax in Wistar Han rat at 10 mg/kg, po by LC/MS method", "format": "ADME, organism-based", "parameters": "dose 10 mg/kg, route oral", "conditions": "in vivo", "outline": "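Male Wistar Han rats, two per dosing group, dosed orally at 10 mg/kg in 10% TWEEN. Plasma was separated from collected blood by centrifugation and analysed by LC/MS.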"}, "[6]": {"test": "Resistance ratio of EC90 for NS5A L31F mutant in HCV genotype 3a infected in HuH7 replicon cells to EC90 for NS5A in HCV genotype 1a infected in HuH7 replicon cells", "format": "cell-based"}, "[7]": {"test": "Resistance ratio of EC90 for NS5A F28L mutant in HCV genotype 2a infected in HuH7 replicon cells to EC90 for NS5A in HCV genotype 1a infected in HuH7 replicon cells", "format": "cell-based"}, "[8]": {"molecular_target": "T1, Nonstructural protein 5A (Hepatitis C virus)", "test": "Inhibition of NS5A A92P mutant in HCV genotype 1a infected in HuH7 replicon cells assessed as decrease in viral replication after 3 days by RT-PCR method", "format": "cell-based", "conditions": "Hepatitis C virus subtype 1a"}, "[9]": {"molecular_target": "T1, Nonstructural protein 5A (Hepatitis C virus)", "test": "Inhibition of NS5A A146S mutant in HCV genotype 2b infected in HuH7 replicon cells assessed as decrease in viral replication after 3 days by RT-PCR method", "format": "cell-based", "conditions": "Hepatitis C virus subtype 2b"}, "[10]": {"test": "Resistance ratio of EC90 for NS5A L31M mutant in HCV genotype 1b infected in HuH7 replicon cells to EC90 for NS5A in HCV genotype 1a infected in HuH7 replicon cells", "format": "cell-based"}, "[11]": {"molecular_target": "T1, Nonstructural protein 5A (Hepatitis C virus)", "test": "Inhibition of NS5A L31V mutant in HCV genotype 3a infected in HuH7 replicon cells assessed as decrease in viral replication after 3 days by RT-PCR method", "format": "cell-based", "conditions": "Hepatitis C virus subtype 3a"}, "[12]": {"test": "Resistance ratio of EC90 for NS3 D168Y mutant in HCV genotype 1b infected in HuH7 replicon cells to EC90 for NS5A in HCV genotype 1a infected in HuH7 replicon cells"}, "[13]": {"test": "AUC in Wistar Han rat at 100 mg/kg, po by LC/MS method", "format": "ADME, organism-based", "conditions": "in vivo", "outline": "(§1)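 Single rising oral dose study in fed male Wistar Han rats, dosed PO in 10% TWEEN at the indicated doses. Plasma was obtained by centrifuging the blood, and compound levels were determined by LC/MS.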"}, "[14]": {"tested_on": "Hepatitis C virus subtype 1a", "test": "Resistance ratio of EC90 for NS5A R81S mutant in HCV genotype 1a infected in HuH7 replicon cells to EC90 for NS5A in HCV genotype 1a infected in HuH7 replicon cells", "format": "cell-based"}, "[15]": {"test": "Resistance ratio of EC90 for NS5A A30K mutant in HCV genotype 3a infected in HuH7 replicon cells to EC90 for NS5A in HCV genotype 1a infected in HuH7 replicon cells", "format": "cell-based"}, "[16]": {"molecular_target": "T1, Nonstructural protein 5A (Hepatitis C virus)", "test": "Inhibition of NS5A Q30R mutant in HCV genotype 1a infected in HuH7 replicon cells assessed as decrease in viral replication after 3 days by RT-PCR method", "format": "cell-based", "conditions": "Hepatitis C virus subtype 1a"}, "[17]": {"molecular_target": "T1, Nonstructural protein 5A (Hepatitis C virus)", "test": "Inhibition of NS5A P32L mutant in HCV genotype 4a infected in HuH7 replicon cells assessed as decrease in viral replication after 3 days by RT-PCR method", "format": "cell-based", "conditions": "Hepatitis C virus subtype 4a"}, "[18]": {"test": "Clearance in Wistar Han rat at 2 mg/kg, iv by LC/MS method", "format": "ADME, organism-based", "conditions": "in vivo", "outline": "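Male Wistar Han rats, two per group, dosed IV at 2 mg/kg in 60% PEG200. Plasma was obtained by centrifuging the blood, and compound concentrations were measured by LC/MS.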"}, "[19]": {"molecular_target": "T1, Nonstructural protein 5A (Hepatitis C virus)", "test": "Inhibition of NS5A R81S mutant in HCV genotype 1a infected in HuH7 replicon cells assessed as decrease in viral replication after 3 days by RT-PCR method", "format": "cell-based", "conditions": "Hepatitis C virus subtype 1a"}, "[20]": {"test": "Drug level in Wistar Han rat at 100 mg/kg, po measured at 24 hrs by LC/MS method", "format": "ADME, organism-based", "conditions": "in vivo, read-out: Drug uptake", "outline": "as §1"}, "[21]": {"test": "Resistance ratio of EC90 for NS5A L28M/Y93H double mutant in HCV genotype 1b infected in HuH7 replicon cells to EC90 for NS5A in HCV genotype 1a infected in HuH7 replicon cells", "format": "cell-based"}, "[22]": {"test": "MRT in Wistar Han rat at 300 mg/kg, po by LC/MS method", "format": "ADME, organism-based", "conditions": "in vivo", "outline": "as §1"}},
  "note": "Changes are numbered by the printed parent chain.",
  "data": [
    {"smiles": "COC(=O)N[C@H](C(=O)N1CCC[C@H]1c1ncc(-c2cc(F)c3c(c2)O[C@@H](c2ccc(C4CC4)s2)n2c-3cc3cc(-c4cnc([C@@H]5CCCN5C(=O)[C@@H](NC(=O)OC)[C@@H]5CCOC(C)(C)C5)[nH]4)ccc32)[nH]1)C(C)C", "values": [
      {"measurement": "EC90", "setting": "[1]", "value": "1 to 6.6", "unit": "pM"},
      {"measurement": "Ratio", "setting": "[2]", "value": 4},
      {"measurement": "EC90", "setting": "[3]", "value": 65, "unit": "pM"},
      {"measurement": "Ratio", "setting": "[4]", "value": 17},
      {"measurement": "Cmax", "setting": "[5]", "value": "150 to 183", "unit": "nM"},
      {"measurement": "Ratio", "setting": "[6]", "value": 69},
      {"measurement": "Ratio", "setting": "[7]", "value": "< 1"},
      {"measurement": "EC90", "setting": "[8]", "value": 0.14, "unit": "pM"},
      {"measurement": "EC90", "setting": "[9]", "value": 3.4, "unit": "pM"},
      {"measurement": "Ratio", "setting": "[10]", "value": "< 1"},
      {"measurement": "EC90", "setting": "[11]", "value": 3200, "unit": "pM"},
      {"measurement": "Ratio", "setting": "[12]", "value": "< 1"},
      {"measurement": "AUC", "setting": "[13]", "value": 7.82, "unit": "µM·h"},
      {"measurement": "Ratio", "setting": "[14]", "value": "< 1"},
      {"measurement": "Ratio", "setting": "[15]", "value": 4},
      {"measurement": "EC90", "setting": "[16]", "value": 120, "unit": "pM"},
      {"measurement": "EC90", "setting": "[17]", "value": 4.4, "unit": "pM"},
      {"measurement": "clearance", "setting": "[18]", "value": 7, "unit": "mL/min/kg"},
      {"measurement": "EC90", "setting": "[19]", "value": 0.33, "unit": "pM"},
      {"measurement": "concentration at 24 h", "setting": "[20]", "value": 72, "unit": "nM"},
      {"measurement": "Ratio", "setting": "[21]", "value": 15},
      {"measurement": "MRT", "setting": "[22]", "value": 10.7, "unit": "h"}
    ]}
  ]
}
